Experimental data reported in ChEMBL document CHEMBL3779892, “Increasing the binding affinity of VEGFR-2 inhibitors by extending their hydrophobic interaction with the active site: Design, synthesis and biological evaluation of 1-substituted-4-(4-methoxybenzyl)phthalazine derivatives” (Eur J Med Chem, 2016).

Legend:
Assay type in all cases: functional
M14 = test: Growth inhibition of human M14 cells at 10 uM after 48 hrs by sulforhodamine B assay; conditions: M14, 48 h, read-out: GI
Method in brief: (§1)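 Run at NCI on the 60-line panel. Cells grown in RPMI 1640 with 5% FBS and 2 mM L-glutamine, plated at 5000–40,000 cells/well by doubling time, and held 24 h at 37 °C before dosing. Drug (DMSO stock) given at a single final 10 µM in triplicate wells for 48 h. Adherent cells fixed with cold TCA (10% final), suspension cells with 16% TCA. SRB stain read at 515 nm. Percent growth from Tz, C and Ti.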

A549 = test: Growth inhibition of human A549 cells at 10 uM after 48 hrs by sulforhodamine B assay; conditions: A549, 48 h, read-out: GI; method in brief: as §1
[1] = Growth inhibition of human NCI-ADR-RES cells at 10 uM after 48 hrs by sulforhodamine B assay; conditions: read-out: GI; method in brief: as §1
[2] = Growth inhibition of human UACC62 cells at 10 uM after 48 hrs by sulforhodamine B assay; conditions: UACC-62, 48 h, read-out: GI
Method in brief: (§2)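 NCI-60 panel, adherent cells grown in RPMI 1640 with 5% FBS and 2 mM L-glutamine, plated at 5000–40,000 cells/well and preincubated 24 h at 37 °C, 5% CO2. 10 µM final compound from DMSO stock, triplicate wells, 48 h. Fixed with cold TCA (10% final, 60 min, 4 °C) and stained with 0.4% SRB. Absorbance read at 515 nm; growth calculated against time-zero and control wells.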

U-251 = test: Growth inhibition of human U251 cells at 10 uM after 48 hrs by sulforhodamine B assay; conditions: U-251, 48 h, read-out: GI; method in brief: as §2
K562 = test: Growth inhibition of human K562 cells at 10 uM after 48 hrs by sulforhodamine B assay; conditions: K562, 48 h, read-out: GI; method in brief: as §1
SR = test: Growth inhibition of human SR cells at 10 uM after 48 hrs by sulforhodamine B assay; conditions: read-out: GI
Method in brief: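 NCI-60 screen. Cells were grown in RPMI 1640 with 5% FBS and 2 mM L-glutamine, plated at 5000–40,000 cells/well and held 24 h at 37 °C, 5% CO2. Single 10 µM final dose from DMSO stock, triplicate wells, 48 h. Settled cells were fixed with 80% TCA (16% final) and stained with 0.4% SRB. Dye was solubilized in 10 mM Tris and read at 515 nm. Growth was calculated against time-zero and untreated wells.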

HT-29 = test: Growth inhibition of human HT-29 cells at 10 uM after 48 hrs by sulforhodamine B assay; conditions: HT-29, 48 h, read-out: GI; method in brief: as §1
[3] = Growth inhibition of human SF295 cells at 10 uM after 48 hrs by sulforhodamine B assay; conditions: SF-295, 48 h, read-out: GI; method in brief: as §1
SK-MEL-5 = test: Growth inhibition of human SK-MEL-5 cells at 10 uM after 48 hrs by sulforhodamine B assay; conditions: SK-MEL-5, 48 h, read-out: GI; method in brief: as §1
[4] = Growth inhibition of human SNB75 cells at 10 uM after 48 hrs by sulforhodamine B assay; conditions: SNB-75, 48 h, read-out: GI; method in brief: as §1
[5] = Growth inhibition of human SNB19 cells at 10 uM after 48 hrs by sulforhodamine B assay; conditions: SNB-19, 48 h, read-out: GI; method in brief: as §1
T47D = test: Growth inhibition of human T47D cells at 10 uM after 48 hrs by sulforhodamine B assay; conditions: read-out: GI; method in brief: as §2
[6] = Growth inhibition of human OVCAR3 cells at 10 uM after 48 hrs by sulforhodamine B assay; conditions: OVCAR-3, 48 h, read-out: GI; method in brief: as §1
[7] = Growth inhibition of human OVCAR8 cells at 10 uM after 48 hrs by sulforhodamine B assay; conditions: OVCAR-8, 48 h, read-out: GI; method in brief: as §1
[8] = Growth inhibition of human UACC257 cells at 10 uM after 48 hrs by sulforhodamine B assay; conditions: UACC-257, 48 h, read-out: GI; method in brief: as §2
[9] = Growth inhibition of human HOP62 cells at 10 uM after 48 hrs by sulforhodamine B assay; conditions: HOP-62, 48 h, read-out: GI; method in brief: as §1
[10] = Growth inhibition of human MOLT4 cells at 10 uM after 48 hrs by sulforhodamine B assay; conditions: MOLT-4, 48 h, read-out: GI; method in brief: as §1
[11] = Growth inhibition of human TK10 cells at 10 uM after 48 hrs by sulforhodamine B assay; conditions: TK-10, 48 h, read-out: GI; method in brief: as §2
MCF7 = test: Growth inhibition of human MCF7 cells at 10 uM after 48 hrs by sulforhodamine B assay; conditions: MCF7, 48 h, read-out: GI; method in brief: as §1
[12] = Growth inhibition of human UO31 cells at 10 uM after 48 hrs by sulforhodamine B assay; conditions: UO-31, 48 h, read-out: GI; method in brief: as §2
[13] = Growth inhibition of human SF539 cells at 10 uM after 48 hrs by sulforhodamine B assay; conditions: SF-539, 48 h, read-out: GI; method in brief: as §1
MDA-MB-435 = test: Growth inhibition of human MDA-MB-435 cells at 10 uM after 48 hrs by sulforhodamine B assay; conditions: MDA-MB-435, 48 h, read-out: GI; method in brief: as §1
NCI-H322M = test: Growth inhibition of human NCI-H322M cells at 10 uM after 48 hrs by sulforhodamine B assay; conditions: read-out: GI; method in brief: as §1
MDA-MB-468 = test: Growth inhibition of human MDA-MB-468 cells at 10 uM after 48 hrs by sulforhodamine B assay; conditions: MDA-MB-468, 48 h, read-out: GI; method in brief: as §1
[14] = Growth inhibition of human LOXIMVI cells at 10 uM after 48 hrs by sulforhodamine B assay; conditions: LOX IMVI, read-out: GI; method in brief: as §1
[15] = Growth inhibition of human HCC2998 cells at 10 uM after 48 hrs by sulforhodamine B assay; conditions: HCC 2998, 48 h, read-out: GI; method in brief: as §1
[16] = Growth inhibition of human HOP92 cells at 10 uM after 48 hrs by sulforhodamine B assay; conditions: HOP-92, 48 h, read-out: GI; method in brief: as §1
[17] = Growth inhibition of human DU145 cells at 10 uM after 48 hrs by sulforhodamine B assay; conditions: DU-145, 48 h, read-out: GI; method in brief: as §1
[18] = Growth inhibition of human SW620 cells at 10 uM after 48 hrs by sulforhodamine B assay; conditions: SW-620, 48 h, read-out: GI; method in brief: as §2
SN12C = test: Growth inhibition of human SN12C cells at 10 uM after 48 hrs by sulforhodamine B assay; conditions: read-out: GI; method in brief: as §1
ACHN = test: Growth inhibition of human ACHN cells at 10 uM after 48 hrs by sulforhodamine B assay; conditions: read-out: GI; method in brief: as §1
[19] = Growth inhibition of human COLO205 cells at 10 uM after 48 hrs by sulforhodamine B assay; conditions: COLO 205, 48 h, read-out: GI; method in brief: as §1
SK-MEL-28 = test: Growth inhibition of human SK-MEL-28 cells at 10 uM after 48 hrs by sulforhodamine B assay; conditions: SK-MEL-28, 48 h, read-out: GI; method in brief: as §1

COc1ccc(Cc2nnc(Nc3ccc(NC(=O)Nc4cccc(Cl)c4)cc3)c3ccccc23)cc1
inhibition of growth at 10 µM (M14): < 30% | inhibition of growth at 10 µM (A549): 35% | inhibition of growth at 10 µM [1]: < 30% | inhibition of growth at 10 µM [2]: < 30% | inhibition of growth at 10 µM (U-251): < 30% | inhibition of growth at 10 µM (K562): 30% | inhibition of growth at 10 µM (SR): < 30% | inhibition of growth at 10 µM (HT-29): < 30% | inhibition of growth at 10 µM [3]: < 30% | inhibition of growth at 10 µM (SK-MEL-5): < 30% | inhibition of growth at 10 µM [4]: < 30% | inhibition of growth at 10 µM [5]: < 30% | inhibition of growth at 10 µM (T47D): 39% | inhibition of growth at 10 µM [6]: < 30% | inhibition of growth at 10 µM [7]: < 30% | inhibition of growth at 10 µM [8]: < 30% | inhibition of growth at 10 µM [9]: < 30% | inhibition of growth at 10 µM [10]: < 30% | inhibition of growth at 10 µM [11]: < 30% | inhibition of growth at 10 µM (MCF7): < 30% | inhibition of growth at 10 µM [12]: < 30% | inhibition of growth at 10 µM [13]: < 30% | inhibition of growth at 10 µM (MDA-MB-435): < 30% | inhibition of growth at 10 µM (NCI-H322M): < 30% | inhibition of growth at 10 µM (MDA-MB-468): < 30% | inhibition of growth at 10 µM [14]: < 30% | inhibition of growth at 10 µM [15]: < 30% | inhibition of growth at 10 µM [16]: < 30% | inhibition of growth at 10 µM [17]: < 30% | inhibition of growth at 10 µM [18]: < 30% | inhibition of growth at 10 µM (SN12C): < 30% | inhibition of growth at 10 µM (ACHN): 39% | inhibition of growth at 10 µM [19]: < 30% | inhibition of growth at 10 µM (SK-MEL-28): < 30%

COc1ccc(Cc2nnc(Nc3ccc(NC(=O)Nc4ccc(Cl)c(C(F)(F)F)c4)cc3)c3ccccc23)cc1
inhibition of growth at 10 µM (M14): 40% | inhibition of growth at 10 µM (A549): 48% | inhibition of growth at 10 µM [1]: 67% | inhibition of growth at 10 µM [2]: < 30% | inhibition of growth at 10 µM (U-251): 51% | inhibition of growth at 10 µM (K562): 43% | inhibition of growth at 10 µM (SR): 40% | inhibition of growth at 10 µM (HT-29): 61% | inhibition of growth at 10 µM [3]: 50% | inhibition of growth at 10 µM (SK-MEL-5): 36% | inhibition of growth at 10 µM [4]: 50% | inhibition of growth at 10 µM [5]: 45% | inhibition of growth at 10 µM (T47D): 47% | inhibition of growth at 10 µM [6]: 78% | inhibition of growth at 10 µM [7]: 66% | inhibition of growth at 10 µM [8]: < 30% | inhibition of growth at 10 µM [9]: < 30% | inhibition of growth at 10 µM [10]: 50% | inhibition of growth at 10 µM [11]: < 30% | inhibition of growth at 10 µM (MCF7): 46% | inhibition of growth at 10 µM [12]: < 30% | inhibition of growth at 10 µM [13]: < 30% | inhibition of growth at 10 µM (MDA-MB-435): 35% | inhibition of growth at 10 µM (NCI-H322M): 30% | inhibition of growth at 10 µM (MDA-MB-468): 37% | inhibition of growth at 10 µM [14]: 32% | inhibition of growth at 10 µM [15]: < 30% | inhibition of growth at 10 µM [16]: < 30% | inhibition of growth at 10 µM [17]: < 30% | inhibition of growth at 10 µM [18]: < 30% | inhibition of growth at 10 µM (SN12C): < 30% | inhibition of growth at 10 µM (ACHN): 50% | inhibition of growth at 10 µM [19]: 30% | inhibition of growth at 10 µM (SK-MEL-28): < 30%

COc1ccc(Cc2nnc(Nc3ccc(NC(=O)Nc4ccc(Cl)cc4)cc3)c3ccccc23)cc1
inhibition of growth at 10 µM (M14): 30% | inhibition of growth at 10 µM (A549): 33% | inhibition of growth at 10 µM [1]: < 30% | inhibition of growth at 10 µM [2]: < 30% | inhibition of growth at 10 µM (U-251): 48% | inhibition of growth at 10 µM (K562): < 30% | inhibition of growth at 10 µM (SR): 40% | inhibition of growth at 10 µM (HT-29): 34% | inhibition of growth at 10 µM [3]: 52% | inhibition of growth at 10 µM (SK-MEL-5): < 30% | inhibition of growth at 10 µM [4]: 49% | inhibition of growth at 10 µM [5]: 39% | inhibition of growth at 10 µM (T47D): 37% | inhibition of growth at 10 µM [6]: < 30% | inhibition of growth at 10 µM [7]: < 30% | inhibition of growth at 10 µM [8]: < 30% | inhibition of growth at 10 µM [9]: < 30% | inhibition of growth at 10 µM [10]: 44% | inhibition of growth at 10 µM [11]: < 30% | inhibition of growth at 10 µM (MCF7): 33% | inhibition of growth at 10 µM [12]: < 30% | inhibition of growth at 10 µM [13]: 41% | inhibition of growth at 10 µM (MDA-MB-435): < 30% | inhibition of growth at 10 µM (NCI-H322M): < 30% | inhibition of growth at 10 µM (MDA-MB-468): < 30% | inhibition of growth at 10 µM [14]: < 30% | inhibition of growth at 10 µM [15]: < 30% | inhibition of growth at 10 µM [16]: < 30% | inhibition of growth at 10 µM [17]: < 30% | inhibition of growth at 10 µM [18]: < 30% | inhibition of growth at 10 µM (SN12C): < 30% | inhibition of growth at 10 µM (ACHN): 46% | inhibition of growth at 10 µM [19]: < 30% | inhibition of growth at 10 µM (SK-MEL-28): < 30%
